A selection: hits, their analogues and other compounds. The true share with any hit is near 2.3%.
TRPC6 inhibitor = mouse TRPC6 channel inhibition | 1.1% of 310,000 active | B-score at 10 µM | HEK293-TRPC6, membrane potential dye, ACh-evoked depolarization; stronger effect = lower value;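 active = B-score under library mean minus 3 SD, initial fluorescence not abnormally high, positive integrated signal ratio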;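 note: B-score derived from integrated fluorescence ratio over the kinetic read; more negative B-score means stronger inhibition of depolarization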
TRPC4 inh = inhibitors of mouse TRPC4 channel; Q9QUQ5; HEK293 TRPC4beta/mu-opioid, DAMGO-evoked Fluo4 calcium flux; stronger effect = lower value; B-score at 10 µM; 0.39% of 300,000 active; AID 2247;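 active = B-score over 3 SD under the library average, no early fluorescence shift, positive overall ratio signal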
Target sequence (Q9QUQ5 whole entry, looked up): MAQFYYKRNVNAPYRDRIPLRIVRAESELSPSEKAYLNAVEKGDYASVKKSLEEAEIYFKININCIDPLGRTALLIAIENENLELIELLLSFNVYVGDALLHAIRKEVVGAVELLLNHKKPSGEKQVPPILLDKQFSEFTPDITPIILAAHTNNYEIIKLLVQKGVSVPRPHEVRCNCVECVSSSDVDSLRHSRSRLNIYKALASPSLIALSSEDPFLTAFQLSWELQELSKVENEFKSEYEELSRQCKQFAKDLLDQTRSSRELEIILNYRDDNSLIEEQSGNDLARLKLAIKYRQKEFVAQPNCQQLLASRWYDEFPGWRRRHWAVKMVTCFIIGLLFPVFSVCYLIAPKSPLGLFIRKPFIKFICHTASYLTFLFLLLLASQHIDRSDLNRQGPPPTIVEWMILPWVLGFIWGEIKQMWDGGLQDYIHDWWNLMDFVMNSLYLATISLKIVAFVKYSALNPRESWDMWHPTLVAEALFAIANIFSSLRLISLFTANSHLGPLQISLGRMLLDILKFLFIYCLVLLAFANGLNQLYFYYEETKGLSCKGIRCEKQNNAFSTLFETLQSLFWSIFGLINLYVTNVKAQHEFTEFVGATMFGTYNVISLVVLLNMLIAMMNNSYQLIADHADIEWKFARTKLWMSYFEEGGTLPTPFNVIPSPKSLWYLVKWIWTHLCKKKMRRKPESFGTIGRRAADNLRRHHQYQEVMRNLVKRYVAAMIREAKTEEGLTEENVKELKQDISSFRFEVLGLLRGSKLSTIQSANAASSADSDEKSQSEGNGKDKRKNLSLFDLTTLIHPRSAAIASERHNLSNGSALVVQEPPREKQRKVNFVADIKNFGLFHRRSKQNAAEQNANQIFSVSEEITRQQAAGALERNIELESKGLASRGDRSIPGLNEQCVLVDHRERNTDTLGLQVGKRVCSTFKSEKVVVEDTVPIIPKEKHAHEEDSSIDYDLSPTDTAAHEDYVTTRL
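Material: HEK293 cells with stable TRPC4beta plus mu-opioid receptor expression; probe or stimulus: DAMGO in two steps, submaximal then maximal; technique: Fluo4 calcium fluorescence by kinetic imaging, 5 s 1 Hz baseline; measure: integrated fluorescence ratio relative to baseline, converted to per-well B score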
TRPC6 act = activates the mouse TRPC6 cation channel | B-score at 10 µM | 0.13% of 310,000 active | HEK293-TRPC6 membrane potential dye fluorescence; stronger effect = higher value;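 active = B-score of the integrated fluorescence ratio above library mean plus 3 SD, and starting fluorescence ratio within library mean plus 5 SD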;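 note: higher score means more depolarization so channel activation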
TRPC4 potent = allosterically enhances the mouse TRPC4 cation channel. Q9QUQ5. HEK293 TRPC4beta/mu-opioid, DAMGO EC20, Fluo-4 Ca2+ flux; stronger effect = higher value. B-score at 10 µM. 0.42% of 310,000 active. AID 2227;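 active = B-score of calcium response area above 5 SD of library B-scores, with initial fluorescence ratio within 5 SD of library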;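 note: B-score of integrated fluorescence ratio over time as area under calcium response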
TRPC4 agonist = activators of mouse TRPC4 channel; HEK293 TRPC4beta/mu-opioid, Fluo4 calcium fluorescence; stronger effect = higher value; B-score at 10 µM; 0.49% of 310,000 active; AID 2237;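 active = B-score above 5 SD of library B-scores, and initial fluorescence ratio not above library mean plus 5 SD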;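 note: positive B-score marks a calcium rise read as TRPC4 activation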
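System – HEK293 cells stably co-expressing mouse TRPC4beta and mu-opioid receptor · Signal – Fluo4 calcium-sensitive dye fluorescence, kinetic, 1 Hz baseline · Benchmarks – buffer (low) and maximal DAMGO (high) · Read-out – B score of integrated fluorescence ratio per well · Incubation – dye loading 45 min room temperature, 110 s kinetic read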
TRPC4 spec 2 = mouse TRPC4 off-target activity of TRPC6 inhibitors, second screen; shares compounds with TRPC6 inhibitor; HEK293 TRPC4/MOR, membrane potential dye fluorescence; channel activated by saturating DAMGO dose; inhibition, % at 10 µM; 42% of 920 active; AID 2776;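 active = compounds whose fluorescence signal differed from control wells by over 3 SD, either direction, in both duplicate plates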
TRPC4 spec = tests whether TRPC6 inhibitors also affect mouse TRPC4 | HEK293 TRPC4/mu-opioid, membrane potential fluorescence | AID 2777 | shares compounds with TRPC6 inhibitor | 61% of 920 active | activity change, negative = inhibition, % at 10 µM;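 active = rise or fall in signal beyond 3 SD of buffer-only wells in both replicate plates, either sign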;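 note: integrated kinetic ratio of fluorescence range over baseline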
HEK293 MPD ctr 2-1 = second check of TRPC6 inhibitor effects in parental HEK293 cells; 31% of 920 active; shares compounds with TRPC6 inhibitor; parental HEK293 membrane potential dye fluorescence; maximal acetylcholine challenge after compound addition; signal change vs control, % at 10 µM;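 active = membrane potential signal moving either way by over 3 SD of the maximum-effect control, in both duplicate plates, meaning non-specific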
HEK293 MPD ctr-1 = counter-screen for TRPC6 inhibitors: effect in parental HEK293 cells. shares compounds with TRPC6 inhibitor. parental HEK293 membrane potential dye fluorescence. membrane potential signal change, % at 10 µM. 60% of 920 active;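 active = membrane potential signal shifting up or down by more than 3 SD of buffer-only wells, on both duplicate plates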
HEK293 MPD ctr-2 = checks TRPC6 modulator effects in parental HEK293 cells | shares compounds with TRPC6 inhibitor | membrane potential dye fluorescence | membrane potential signal change, % at 10 µM | 51% of 2,400 active | AID 488924;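 active = membrane potential signal moves up or down beyond 5 SD from buffer-only wells, on both duplicate plates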
HEK293 MPD ctr 2-2 = second check of TRPC6 modulator effects in parental HEK293 cells. 14% of 2,400 active. AID 488926. membrane potential dye fluorescence; after compound, maximal acetylcholine stimulation. shares compounds with TRPC6 inhibitor. inhibition, % at 10 µM;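 active = membrane potential signal drops by more than 5 SD from the mean control signal, in both duplicate plates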;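 note: plate controls were acetylcholine ECmax control wells for no effect and buffer only wells for full effect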
TRPC4 ctr mod = tests whether TRPC6 modulators also affect mouse TRPC4 | 69% of 2,400 active | HEK293 TRPC4/mu-opioid, membrane potential fluorescence | percent change from control (negative = decrease, positive = increase), % at 10 µM | shares compounds with TRPC6 inhibitor | AID 488927;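 active = membrane potential signal moved up or down beyond 5 SD of buffer control wells, in both duplicate plates, actives on both sides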;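 note: plate controls were assay buffer wells for no effect and DAMGO maximal-effect wells for full effect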
TRPC4 ctr inh 2 = second check of whether TRPC6 modulators also affect mouse TRPC4; shares compounds with TRPC6 inhibitor; HEK293 TRPC4/mu-opioid, membrane potential dye fluorescence; stimulated with maximal-effect DAMGO; inhibition, % at 10 µM; 55% of 2,400 active; AID 488928;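 active = drop in membrane potential signal beyond 5 SD of the control wells in both duplicate plates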;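 note: TRPC4 counter screen for TRPC6 hits run under conditions tuned for TRPC6 not TRPC4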
TRPC6 inh conf = confirmation of mouse TRPC6 inhibitors; inhibition, % at 10 µM; AID 488960; 43% of 3,300 active; shares compounds with TRPC6 inhibitor; HEK293-TRPC6, membrane potential dye, ACh-evoked depolarization;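 active = fluorescence ratio falls more than 5 SD below the full-stimulation control mean, in both duplicate runs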;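 note: integrated fluorescence ratio of peak minus minimum over baseline after agonist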
TRPC6 act conf = confirmation of mouse TRPC6 activators | 11% of 2,800 active | activation, % at 10 µM | shares compounds with TRPC6 inhibitor | AID 488961 | HEK293-TRPC6 membrane potential dye fluorescence, FDSS;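 active = ratio signal rise beyond 5 SD above unstimulated control wells' mean, seen in both duplicate runs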;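 note: plate controls were buffer EC0 wells for no effect and acetylcholine ECmax response for full effect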
Starred values were filed as active, the others as inactive.

For CCN1CCCC(OC(=O)c2cc(-c3ccccc3Cl)nc3ccccc23)C1 (stereo not given) the results were TRPC6 inhibitor -5.5*, TRPC4 inh inactive, TRPC6 act inactive, TRPC4 potent 22*, TRPC4 agonist inactive, HEK293 MPD ctr-2 134%*, HEK293 MPD ctr 2-2 inactive, TRPC4 ctr mod 24%*, TRPC4 ctr inh 2 45%* and TRPC6 inh conf inactive.
COC(=O)c1ccccc1NC(=S)NC(=O)COc1ccccc1 was read as TRPC6 inhibitor inactive, TRPC4 inh inactive, TRPC6 act inactive, TRPC4 potent inactive and TRPC4 agonist inactive.
Screening O=C(CN1c2ccccc2Sc2ccccc21)NNC(=O)Nc1cccc(Cl)c1 returned TRPC6 inhibitor inactive, TRPC4 inh inactive, TRPC6 act inactive, TRPC4 potent inactive and TRPC4 agonist inactive.
CCCCn1c(-c2ccc([N+](=O)[O-])cc2)n[nH]c1=S was read as TRPC6 inhibitor -15*, TRPC4 inh inactive, TRPC6 act inactive, TRPC4 potent inactive, TRPC4 agonist inactive, TRPC4 spec 2 inactive, TRPC4 spec inactive, HEK293 MPD ctr 2-1 -18%*, HEK293 MPD ctr-1 inactive, TRPC6 inh conf 85%* and TRPC6 act conf inactive.
`O=C1c2cccc3cccc(c23)C(=O)N1CC1CCN(CC(O)COCc2ccc3c(c2)OCO3)CC1` (stereo not given) gave TRPC6 inhibitor -7.3*, TRPC4 inh inactive, TRPC6 act inactive, TRPC4 potent inactive, TRPC4 agonist inactive, TRPC4 spec 2 19%*, TRPC4 spec -28%*, HEK293 MPD ctr 2-1 33%*, HEK293 MPD ctr-1 -323%*, TRPC6 inh conf 83%* and TRPC6 act conf inactive.
For COC(=O)[C@@]12CCCCN1[C@H](c1ccc(-c3cccc(Cl)c3)cc1)[C@H]1C(=O)N(C)C(=O)[C@H]12 the results were TRPC6 inhibitor inactive, TRPC4 inh inactive, TRPC6 act inactive, TRPC4 potent inactive and TRPC4 agonist inactive.
For O=C1Nc2ccccc2OC1CC(=O)N1CCN(c2cccc(C(F)(F)F)c2)CC1 (stereo not given) the results were TRPC6 inhibitor -9.7*, TRPC4 inh inactive, TRPC6 act inactive, TRPC4 potent inactive, TRPC4 agonist inactive, TRPC4 spec 2 inactive, TRPC4 spec inactive, HEK293 MPD ctr 2-1 inactive, HEK293 MPD ctr-1 inactive, TRPC6 inh conf inactive and TRPC6 act conf inactive.
Screening COc1cc(NC(=O)c2cc([N+](=O)[O-])ccc2NC(=O)CN2CCN(c3ccccn3)CC2)cc(OC)c1 returned TRPC6 inhibitor -5.9*, TRPC4 inh inactive, TRPC6 act inactive, TRPC4 potent 10*, TRPC4 agonist inactive, HEK293 MPD ctr-2 inactive, HEK293 MPD ctr 2-2 inactive, TRPC4 ctr mod inactive, TRPC4 ctr inh 2 40%*, TRPC6 inh conf inactive and TRPC6 act conf inactive.
CN(C)CCCN(C(=O)c1cc2ccccc2oc1=O)c1nc2c(F)cccc2s1 was read as TRPC6 inhibitor -6.5*, TRPC4 inh inactive, TRPC6 act inactive, TRPC4 potent inactive, TRPC4 agonist inactive, HEK293 MPD ctr-2 inactive, HEK293 MPD ctr 2-2 inactive, TRPC4 ctr mod -22%*, TRPC4 ctr inh 2 88%*, TRPC6 inh conf 70%* and TRPC6 act conf inactive.
Screening CC(C)(C)C(=O)Nc1cc(S(=O)(=O)N2CCCCC2)ccc1N1CCCCC1 returned TRPC6 inhibitor -10*, TRPC4 inh inactive, TRPC6 act 16*, TRPC4 potent inactive, TRPC4 agonist inactive, HEK293 MPD ctr-2 180%*, HEK293 MPD ctr 2-2 inactive, TRPC4 ctr mod 20%*, TRPC4 ctr inh 2 inactive, TRPC6 inh conf 43%* and TRPC6 act conf 74%*.
CCCCN1C(=O)C(=O)N(CC(=O)Nc2cc(S(=O)(=O)N(C)C)ccc2C)C1=O was read as TRPC6 inhibitor inactive, TRPC4 inh inactive, TRPC6 act inactive, TRPC4 potent inactive and TRPC4 agonist inactive.
Screening CCOC(=O)N1CCC(NC(=O)CSCc2nc(-c3ccc(OCC)cc3)oc2C)CC1 returned TRPC6 inhibitor inactive, TRPC4 inh inactive, TRPC6 act inactive, TRPC4 potent inactive and TRPC4 agonist inactive.
For COc1cccc(NC(=O)c2ccccc2Oc2ccccc2)c1 the results were TRPC6 inhibitor -5.3*, TRPC4 inh inactive, TRPC6 act inactive, TRPC4 potent inactive, TRPC4 agonist inactive, HEK293 MPD ctr-2 inactive, HEK293 MPD ctr 2-2 inactive, TRPC4 ctr mod 14%*, TRPC4 ctr inh 2 inactive, TRPC6 inh conf inactive and TRPC6 act conf inactive.
`COc1ccc(-c2nc3n(c2C)CCC3)cc1` gave TRPC6 inhibitor -5.8*, TRPC4 inh inactive, TRPC6 act inactive, TRPC4 potent inactive, TRPC4 agonist inactive, HEK293 MPD ctr-2 -266%*, HEK293 MPD ctr 2-2 inactive, TRPC4 ctr mod -36%*, TRPC4 ctr inh 2 44%*, TRPC6 inh conf inactive and TRPC6 act conf inactive.
COc1cccc(OC)c1C(=O)NCCc1ccccc1 was read as TRPC6 inhibitor inactive, TRPC4 inh inactive, TRPC6 act inactive, TRPC4 potent inactive and TRPC4 agonist inactive.
Screening Clc1ccc2c(c1)C(N1CCNCC1)=Nc1ccccc1O2 returned TRPC6 inhibitor -5.1*, TRPC4 inh inactive, TRPC6 act inactive, TRPC4 potent inactive, TRPC4 agonist inactive, HEK293 MPD ctr-2 inactive, HEK293 MPD ctr 2-2 inactive, TRPC4 ctr mod 8.0%*, TRPC4 ctr inh 2 48%*, TRPC6 inh conf inactive and TRPC6 act conf inactive.

From PubChem
